Target: Internal ribosome entry site (IRES)
Test: Binding affinity to HCV IRES subdomain IIa RNA assessed as dissociation constant by MST assay
Format: nucleic-acid assay, Hepacivirus hominis
Settings: not given
Method in brief: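 Same two-stranded IIa RNA, Cy5-labelled, annealed at 75 °C then cooled to room temperature for at least 20 min in 10 mM HEPES pH 7.0, 2 mM MgCl2. Used at 30 nM with compound from 1 mM (or 316/100 μM if solubility-limited) to 0.01 μM in 3.16-fold steps, 2% DMSO final. Thermophoresis read after 18 s laser on-time. KD from triplicates.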

SMILES	Kd [µM]
NC1=NC(c2cn[nH]c2-c2cccc(O)c2)n2c(nc3ccccc32)N1 (stereo unspecified)	≥ 100
CCOc1ccc2c(C)nc(NC(=N)N)nc2c1	189
N=C(N)NC(=O)c1nc(Cl)c(N)nc1N [AMILORIDE]	≥ 100
CNC(=N)Nc1nc(C)c2ccc(OC)cc2n1	88
CC(C)NCC(O)COc1ccc2[nH]cc(CCN)c2c1 (stereo unspecified)	134
COc1ccc2c(C)nc(NC(=N)N)nc2c1	134
Nc1cc(-c2ccc3[nH]ncc3c2)c2cc[nH]c2n1	≥ 50

Test system: Internal ribosome entry site (IRES)
Test: Binding affinity to HCV IRES subdomain IIa RNA
Settings: Hepacivirus hominis; dose 0.001-1000 µM

SMILES	Activity
COc1cccc(C2NC(N)=Nc3nc4ccccc4n32)c1 (stereo unspecified)	Dose-Dependent Effect
NC1=Nc2nc3ccccc3n2C(C2CC2)N1 (stereo unspecified)	Dose-Dependent Effect
NC1=NC(c2ccccc2)n2c(nc3ccccc32)N1 (stereo unspecified)	Dose-Dependent Effect

Target: Internal ribosome entry site (IRES)
Test: Binding affinity to HCV IRES subdomain IIa RNA assessed as reduction in FRET signal by FRET assay
Format: nucleic-acid assay, Hepacivirus hominis
Settings: not given
Method in brief: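 Two-stranded HCV IRES IIa RNA, 5'-Cy3 on one strand and 5'-Cy5 on the other, annealed at 75 °C then cooled to room temperature for at least 20 min in 10 mM HEPES pH 7.0, 2 mM MgCl2. RNA at 100 nM with compound; excitation 480 nm, Cy5 emission 670 nm. Dose–response 1 mM to 100 nM in 3.16-fold steps, 2% DMSO final. EC50 from at least triplicates.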

SMILES	EC50 [µM]
NC1=NC(c2cn[nH]c2-c2cccc(O)c2)n2c(nc3ccccc32)N1 (stereo unspecified)	≥ 1000
